According to ChEMBL document CHEMBL2086322, “"True" antiandrogens-selective non-ligand-binding pocket disruptors of androgen receptor-coactivator interactions: novel tools for prostate cancer” (J Med Chem, 2012):
Activity calls are given as the source filed them. The calls are words filed in the database; no cut-off is given here.

How the values were obtained:
LNCaP [1] = experiment: Antiproliferative activity against androgen dependent human LNCAP cells assessed as reduction of DHT-induced cell count after 5 days by alamar blue assay; format: functional, cell-based
Summary of the method: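 LNCaP cells deprived of steroids for 48 h in phenol red-free RPMI with 10% charcoal-stripped FBS, then seeded at 2 × 10^4 cells/mL. Treated 5 days with compound (10 and 20 μM) with or without 0.1 nM DHT, 0.1% DMSO final. Medium and treatments renewed every second day after PBS washes. Growth read by AlamarBlue; two experiments, n = 6.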

CWR22R [2] = experiment: Antiproliferative activity against human 22Rv1 cells assessed effect on DHT-induced PSA expression after 2 hrs by ELISA; format: functional, cell-based
CWR22R [3] = experiment: Antiproliferative activity against human 22Rv1 cells assessed reduction of CPA-induced PSA expression after 2 hrs by ELISA; format: functional, cell-based
[4] = target: T1, Androgen receptor (Homo sapiens) (UniProt P10275); experiment: Antagonist activity at androgen receptor in androgen dependent human LNCAP cells assessed reduction of DHT-induced PSA expression after 2 hrs by ELISA; format: functional, cell-based
T1 sequence (whole entry): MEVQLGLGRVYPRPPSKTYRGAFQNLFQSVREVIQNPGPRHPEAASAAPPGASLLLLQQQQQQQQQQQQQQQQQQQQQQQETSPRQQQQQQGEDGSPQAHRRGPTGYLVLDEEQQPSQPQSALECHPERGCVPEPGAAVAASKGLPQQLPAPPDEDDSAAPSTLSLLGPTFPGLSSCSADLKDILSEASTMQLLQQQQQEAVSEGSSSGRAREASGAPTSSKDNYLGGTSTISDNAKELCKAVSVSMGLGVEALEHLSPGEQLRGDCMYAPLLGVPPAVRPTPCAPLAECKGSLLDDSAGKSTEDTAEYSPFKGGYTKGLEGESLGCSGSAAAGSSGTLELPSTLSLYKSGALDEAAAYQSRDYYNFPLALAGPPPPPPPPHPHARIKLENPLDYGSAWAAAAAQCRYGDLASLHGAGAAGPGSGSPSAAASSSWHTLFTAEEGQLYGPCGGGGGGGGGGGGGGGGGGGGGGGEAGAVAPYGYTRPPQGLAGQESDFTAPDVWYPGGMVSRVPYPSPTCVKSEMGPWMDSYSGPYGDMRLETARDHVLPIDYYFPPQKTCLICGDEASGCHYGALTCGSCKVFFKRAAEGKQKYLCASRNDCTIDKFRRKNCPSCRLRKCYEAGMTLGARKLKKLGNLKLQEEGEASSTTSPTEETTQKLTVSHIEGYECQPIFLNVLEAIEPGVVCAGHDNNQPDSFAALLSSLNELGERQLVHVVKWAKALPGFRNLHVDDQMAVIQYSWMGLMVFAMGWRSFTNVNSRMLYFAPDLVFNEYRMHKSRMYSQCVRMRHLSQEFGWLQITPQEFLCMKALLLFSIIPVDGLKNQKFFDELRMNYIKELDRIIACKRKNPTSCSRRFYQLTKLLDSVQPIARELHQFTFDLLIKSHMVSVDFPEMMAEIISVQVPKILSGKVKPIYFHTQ

[5] = target: T2, Progesterone receptor (Homo sapiens) (UniProt P06401); experiment: Antagonist activity at PR assessed as inhibition of progesterone-induced fluorescent labelled SRC1-4 recruitment at 100 uM after 2 to 4 hrs by TR-FRET assay; format: functional
T2 sequence (whole entry): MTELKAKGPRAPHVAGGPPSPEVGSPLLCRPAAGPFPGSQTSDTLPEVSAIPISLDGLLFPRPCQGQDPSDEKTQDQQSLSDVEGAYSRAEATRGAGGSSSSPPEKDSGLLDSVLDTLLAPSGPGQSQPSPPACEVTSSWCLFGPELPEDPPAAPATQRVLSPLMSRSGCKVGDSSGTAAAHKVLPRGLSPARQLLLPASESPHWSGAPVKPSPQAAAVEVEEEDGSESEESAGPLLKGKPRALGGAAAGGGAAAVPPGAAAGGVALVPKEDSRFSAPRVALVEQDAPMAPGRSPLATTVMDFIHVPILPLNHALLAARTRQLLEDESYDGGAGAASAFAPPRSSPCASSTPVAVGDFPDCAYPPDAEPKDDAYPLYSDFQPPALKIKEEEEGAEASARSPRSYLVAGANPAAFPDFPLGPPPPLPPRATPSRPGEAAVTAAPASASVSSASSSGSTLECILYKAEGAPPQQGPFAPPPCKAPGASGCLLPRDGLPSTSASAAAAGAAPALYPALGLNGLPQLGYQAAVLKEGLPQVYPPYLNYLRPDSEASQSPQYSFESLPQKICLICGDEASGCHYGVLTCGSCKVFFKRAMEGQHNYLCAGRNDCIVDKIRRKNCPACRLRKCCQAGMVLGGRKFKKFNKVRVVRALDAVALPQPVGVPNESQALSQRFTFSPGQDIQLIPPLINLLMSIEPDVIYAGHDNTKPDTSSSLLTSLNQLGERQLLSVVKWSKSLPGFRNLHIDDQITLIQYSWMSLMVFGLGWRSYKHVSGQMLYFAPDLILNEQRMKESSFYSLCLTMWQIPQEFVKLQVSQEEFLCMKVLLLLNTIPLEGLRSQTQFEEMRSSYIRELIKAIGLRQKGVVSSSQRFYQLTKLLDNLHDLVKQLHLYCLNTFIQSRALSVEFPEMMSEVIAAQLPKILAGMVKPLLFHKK
Summary of the method: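 TR-FRET coactivator recruitment with PR ligand-binding domain, fluorescent SRC1-4 peptide and Tb anti-GST antibody, with progesterone at its EC80. Compounds were tested from 100 to 1 μM at 1% DMSO final in coregulator buffer with 5 mM DTT. […] Two independent experiments, each in triplicate; IC50 from variable-slope fit.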

[6] = target: T1, Androgen receptor (Homo sapiens); experiment: Displacement of fluormone from AR LBD after 4 hrs by fluorescence polarization assay; details: concentration not given here
[7] = target: T1, Androgen receptor (Homo sapiens); experiment: Antagonist activity at androgen receptor in androgen dependent human LNCAP cells assessed reduction of CPA-induced PSA expression after 2 hrs by ELISA; format: functional, cell-based
PC-3 = experiment: Cytotoxicity against androgen independent human PC3 cells assessed as cell viability at 50 uM after 24 hrs by alamar blue assay; format: functional; details: for viability at 50 µM: PC-3, 24 h, read-out: Activity
[8] = target: T1, Androgen receptor (Homo sapiens); experiment: Agonist activity at androgen receptor in human LNCAP cells assessed effect on CPA-induced PSA expression after 2 hrs by ELISA; format: functional, cell-based
[9] = Cytotoxicity against human PWR-1E cells assessed as cell viability at 50 uM after 24 hrs by alamar blue assay; format: cell-based; details: read-out: Activity
[10] = target: T1, Androgen receptor (Homo sapiens); experiment: Partial agonist activity at androgen receptor in human LNCAP cells assessed effect on CPA-induced PSA expression after 2 hrs by ELISA; format: functional, cell-based
LNCaP [11] = experiment: Cytotoxicity against androgen dependent human LNCAP cells assessed as cell viability at 50 uM after 24 hrs by alamar blue assay; format: functional; details: read-out: Activity
[12] = target: T1, Androgen receptor (Homo sapiens); experiment: Antagonist activity at androgen receptor in androgen dependent human LNCAP cells assessed reduction of CPA-induced PSA expression at 10 uM after 2 hrs by ELISA; format: functional, cell-based

Activity [4] | inhibition [5] [%] | inhibition [6] [%] | Activity [7] | Activity [8] | Activity [10] | Activity [12] | Compound | Activity (LNCaP [1]) | Activity (CWR22R [2]) | Activity (CWR22R [3]) | viability at 50 µM (PC-3) [%] | viability at 24 h, 50 µM [9] [%] | viability at 50 µM (LNCaP [11]) [%] | Activity (PC-3)
Dose-dependent effect | 30 | 0 | Dose-dependent effect | Active | Active | Active | COc1cc(/C=N/NC(=O)c2cc3c(ccc4ccccc43)o2)cc(OC)c1O | Dose-dependent effect | inactive | Active | 80 | 80 | 80 | 
 |  |  |  |  |  |  | CC(=O)O[C@]1(C(C)=O)CC[C@H]2[C@@H]3C=C(Cl)C4=CC(=O)[C@@H]5C[C@@H]5[C@]4(C)[C@H]3CC[C@@]21C |  |  |  |  |  |  | Active
 | 50 | 0 |  |  |  |  | O=C(N/N=C/c1cc(Br)ccc1O)c1cc2ccccc2cc1O |  |  |  | 50 | 50 | 50 | 
